pEC50, pIC50: −log10 of the molar value. Active and inactive are the calls of the source. The rule behind the calls is not given here.
Key:
[1] = Cmax in mouse at 10 mg/kg, po measured after 5 to 720 mins by LC-tandem mass spectrometry analysis; format: ADME, organism-based; parameters: dose 10 mg/kg, route oral; conditions: in vivo
Procedure, shortened: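 Mice dosed 1 mg/kg i.v. or 10 mg/kg p.o.; plasma drug levels by LC-MS/MS, parameters by noncompartmental analysis; values not from triplicate testing.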

Homo sapiens = organism: Homo sapiens; assay: Selectivity ratio, ratio of IC50 for wild-type His-tagged c-KIT (unknown origin) expressed in baculovirus infected sf9 cells to IC50 for His-tagged c-KIT T670I mutant (544 to 935 residues) (unknown origin) expressed in baculovirus infected sf9 cells
Procedure, shortened: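 Purified protein: His-tagged c-KIT wt or T670I, residues 544−935, expressed in baculovirus-infected SF9 cells. Purified by Ni-NTA then Superdex-200. Enzyme (wt 20 ng/µL, T670I 15 ng/µL) preincubated with inhibitor 60 min at room temperature. Then ATP/substrate added (50 µM ATP) and run 1 h at 37 °C. ADP-Glo luminescence read-out; IC50 from fitted dose–response curves.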

[2] = tested on: Mast/stem cell growth factor receptor Kit (Homo sapiens), P10721 [UNDEFINED MUTATION]; assay: Inhibition of c-KIT 560 to 578 deletion/T670I double mutant in human GIST5R cells assessed as reduction in S6 phosphorylation at S235/S236 residue at 0.1 uM to 3 uM after 1 hr by Western blot analysis; format: cell-based
Chain of Mast/stem cell growth factor receptor Kit (Homo sapiens), P10721 [UNDEFINED MUTATION] (P10721 whole entry, looked up, stated change not applied, the tested form may be a part): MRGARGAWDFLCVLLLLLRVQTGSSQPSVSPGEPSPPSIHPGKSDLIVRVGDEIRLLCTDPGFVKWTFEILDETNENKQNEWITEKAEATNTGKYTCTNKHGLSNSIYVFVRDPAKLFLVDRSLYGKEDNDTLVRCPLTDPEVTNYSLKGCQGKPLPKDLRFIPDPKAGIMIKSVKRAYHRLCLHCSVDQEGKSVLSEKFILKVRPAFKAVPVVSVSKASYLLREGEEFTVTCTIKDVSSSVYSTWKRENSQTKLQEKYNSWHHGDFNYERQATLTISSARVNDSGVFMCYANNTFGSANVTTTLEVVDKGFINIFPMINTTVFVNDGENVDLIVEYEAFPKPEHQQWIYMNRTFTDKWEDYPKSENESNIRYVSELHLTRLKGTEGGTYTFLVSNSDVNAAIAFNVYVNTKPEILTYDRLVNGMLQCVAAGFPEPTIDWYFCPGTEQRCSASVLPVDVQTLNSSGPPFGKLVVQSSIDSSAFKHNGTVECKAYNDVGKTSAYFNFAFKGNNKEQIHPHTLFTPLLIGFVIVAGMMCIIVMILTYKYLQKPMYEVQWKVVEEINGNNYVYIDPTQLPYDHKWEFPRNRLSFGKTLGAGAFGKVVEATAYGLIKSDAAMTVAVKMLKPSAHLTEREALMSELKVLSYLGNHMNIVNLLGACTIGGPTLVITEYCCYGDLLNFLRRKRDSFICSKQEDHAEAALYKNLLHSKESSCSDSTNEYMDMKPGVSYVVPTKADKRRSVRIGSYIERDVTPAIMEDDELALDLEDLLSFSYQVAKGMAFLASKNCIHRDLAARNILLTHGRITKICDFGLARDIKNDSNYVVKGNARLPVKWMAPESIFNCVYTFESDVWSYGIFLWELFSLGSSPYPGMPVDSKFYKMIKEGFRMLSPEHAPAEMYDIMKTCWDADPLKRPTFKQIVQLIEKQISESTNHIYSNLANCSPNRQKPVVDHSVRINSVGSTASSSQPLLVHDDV
Procedure, shortened: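 Serial compound dilutions applied for 1 h to GIST-T1, GIST-T1-T670I (CRISPR/Cas9 T670I knock-in, clone confirmed by Sanger sequencing) or GIST-5R cells in DMEM with 10% FBS. Cells then lysed and phospho-proteins detected by standard Western blotting.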

[3] = AUC (0 to t) in Sprague-Dawley rat at 1 mg/kg, iv measured after 2 to 720 mins by LC-tandem mass spectrometry analysis; format: ADME, organism-based; conditions: in vivo
Procedure, shortened: (§1)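 Male Sprague-Dawley rats (190-210 g), fasted 12 h, randomized into two groups: 1 mg/kg i.v. or 10 mg/kg p.o., both formulated in 10% DMSO/90% of 5% glucose water. Blood sampled at 2-720 min (i.v.) or 5-720 min (p.o.). Plasma protein-precipitated with methanol, caffeine internal standard, LC-MS/MS. Noncompartmental analysis; triplicate, ±SD.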

[4] = tested on: Mast/stem cell growth factor receptor Kit (Homo sapiens), P10721 [V559D,T670I]; assay: Binding affinity to human partial length c-KIT V559D/T670I double mutant (Y545 to D952 residues) expressed in bacterial expression system assessed as enzyme remaining activity at 1 uM by Kinomescan method relative to control
Chain of Mast/stem cell growth factor receptor Kit (Homo sapiens), P10721 [V559D,T670I] (P10721 whole entry V559D/T670I, the tested form may be a part): as the sequence (P10721 whole entry, looked up, stated change not applied, the tested form may be a part) above, with V559D, T670I counted along it
Procedure, shortened: (§2)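 KINOMEscan binding profile (DiscoverX) run at 1 μM against a panel of 468 kinases and mutants. Read-out is percent of control (%Ctrl) remaining bound.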

[5] = tested on: Mast/stem cell growth factor receptor Kit (Homo sapiens), P10721 [L576P]; assay: Inhibition of TEL fused c-KIT L576P mutant (unknown origin) transfected in mouse BAF3 cells assessed as growth inhibition after 72 hrs by CCK8 assay; format: cell-based
Chain of Mast/stem cell growth factor receptor Kit (Homo sapiens), P10721 [L576P] (P10721 whole entry L576P, the tested form may be a part): as the sequence (P10721 whole entry, looked up, stated change not applied, the tested form may be a part) above, with L576P counted along it
Procedure, shortened: (§3)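 Tel-c-KIT-transformed BaF3 lines (IL-3 independent) kept in RPMI 1640 with 10% FBS, 2% L-glutamine and pen/strep. Cells at 1.5 to 5 × 10^4 cells/mL mixed with graded compound and incubated 72 h at 37 °C, 5% CO2. Viability by CCK-8 absorbance at 450 nm, normalized to DMSO. GI50 from dose–response fit.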

[6] = Drug level in plasma of nude mouse xenograted with human GIST5R cells at 100 mg/kg, po administered as single dose and measured at 4 hrs; format: ADME, organism-based; conditions: in vivo
Procedure, shortened: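 GIST-5R xenograft nu/nu mice given a single 100 mg/kg oral dose; plasma drug concentration followed over a time course alongside tumor p-c-KIT, p-ERK and p-AKT.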

[7] = molecular target: Casein kinase I isoform alpha (Homo sapiens, UniProt P48729); assay: Inhibition of wild-type human partial length CSNK1A1 (M1 to L301 residues) expressed in mammalian expression system after 1 hr by Z-LYTE assay
Chain of Casein kinase I isoform alpha (P48729 whole entry, the tested form may be a part, canonical isoform): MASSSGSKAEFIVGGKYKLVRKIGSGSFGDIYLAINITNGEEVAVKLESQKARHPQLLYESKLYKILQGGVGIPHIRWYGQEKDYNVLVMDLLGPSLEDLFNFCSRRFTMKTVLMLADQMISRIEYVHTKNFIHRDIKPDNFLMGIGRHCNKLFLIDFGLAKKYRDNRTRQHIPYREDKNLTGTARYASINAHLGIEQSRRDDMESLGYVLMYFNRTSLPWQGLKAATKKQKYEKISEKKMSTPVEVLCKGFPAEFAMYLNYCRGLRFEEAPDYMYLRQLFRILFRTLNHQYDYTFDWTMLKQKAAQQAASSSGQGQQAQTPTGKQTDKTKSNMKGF

[8] = Half-life in Sprague-Dawley rat at 10 mg/kg, po measured after 5 to 720 mins by LC-tandem mass spectrometry analysis; format: ADME, organism-based; conditions: in vivo; procedure, shortened: as §1
[9] = tested on: Mast/stem cell growth factor receptor Kit (Homo sapiens), P10721 [L576P]; assay: Binding affinity to human partial length c-KIT L576P mutant (Y545 to D952 residues) expressed in bacterial expression system assessed as enzyme remaining activity at 1 uM by Kinomescan method relative to control; procedure, shortened: as §2
[10] = Antiproliferative activity in mouse BAF3 cells after 72 hrs by CCK8 assay; format: cell-based
Procedure, shortened: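 IL-3-independent BaF3 cells carrying tel-c-KIT constructs, grown in RPMI 1640 with 10% FBS. Cells at 1.5-5 × 10^4 cells/mL mixed directly with serial compound dilutions, 72 h at 37 °C, 5% CO2. CCK-8 read-out at 450 nm, normalized to DMSO; GI50 by curve fitting.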

[11] = MRT (0 to infinity) in Sprague-Dawley rat at 1 mg/kg, iv measured after 2 to 720 mins by LC-tandem mass spectrometry analysis; format: ADME, organism-based; conditions: in vivo
Procedure, shortened: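 Male Sprague–Dawley rats (190-210 g), fasted 12 h, given 1 mg/kg i.v. or 10 mg/kg p.o. in DMSO/5% glucose water (1:9). Blood sampled at 2–720 min (i.v.) or 5–720 min (p.o.). Plasma proteins precipitated with methanol using caffeine internal standard, then LC-MS/MS. Noncompartmental analysis; F = AUC0-∞ ratio corrected for dose; triplicate ±SD.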

[12] = tested on: Mast/stem cell growth factor receptor Kit (Homo sapiens), P10721 [D816V]; assay: Inhibition of TEL fused c-KIT D816V mutant (unknown origin) transfected in mouse BAF3 cells assessed as growth inhibition after 72 hrs by CCK8 assay; format: cell-based; procedure, shortened: as §3
Chain of Mast/stem cell growth factor receptor Kit (Homo sapiens), P10721 [D816V] (P10721 whole entry D816V, the tested form may be a part): as the sequence (P10721 whole entry, looked up, stated change not applied, the tested form may be a part) above, with D816V counted along it

[13] = tested on: Mast/stem cell growth factor receptor Kit (Homo sapiens), P10721 [V559D,V654A]; assay: Inhibition of TEL fused c-KIT V654A/V559D double mutant (unknown origin) transfected in mouse BAF3 cells assessed as growth inhibition after 72 hrs by CCK8 assay; format: cell-based; procedure, shortened: as §3
Chain of Mast/stem cell growth factor receptor Kit (Homo sapiens), P10721 [V559D,V654A] (P10721 whole entry V559D/V654A, the tested form may be a part): as the sequence (P10721 whole entry, looked up, stated change not applied, the tested form may be a part) above, with V559D, V654A counted along it

[14] = molecular target: T1, Mast/stem cell growth factor receptor Kit (Homo sapiens, UniProt P10721); assay: Inhibition of wild type c-KIT phosphorylation at Y719 residue in human COLO320DM cells after 2 hrs by Western blot analysis; format: cell-based
T1 sequence (P10721 whole entry, the tested form may be a part): as the sequence (P10721 whole entry, looked up, stated change not applied, the tested form may be a part) above

[15] = tested on: Mast/stem cell growth factor receptor Kit (Homo sapiens), P10721 [UNDEFINED MUTATION]; assay: Binding affinity to human partial length c-KIT V559D/[…] double mutant (Y545 to D952 residues) expressed in bacterial expression system assessed as enzyme remaining activity at 1 uM by Kinomescan method relative to control; procedure, shortened: as §2
[16] = Antiproliferative activity against human GIST48B cells incubated for 72 hrs by CCK8 assay; format: functional
Procedure, shortened: (§4)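 Adherent GIST cells seeded at 1.5-5 × 10^4 cells/mL and left overnight at 37 °C, 5% CO2. Medium then replaced with medium holding serial compound dilutions; 72 h incubation. Viability by CCK-8, absorbance at 450 nm, normalized to DMSO control; GI50 from dose-response fit.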

[17] = molecular target: T1, Mast/stem cell growth factor receptor Kit; assay: Inhibition of wild type c-KIT phosphorylation at Y823 residue in human COLO320DM cells after 2 hrs by Western blot analysis; format: cell-based
GISTT1 = assay: Antiproliferative activity against human GISTT1 cells harboring c-KIT 560 to 578 deletion mutant incubated for 72 hrs by CCK8 assay; format: functional; conditions: GISTT1, 72 h; procedure, shortened: as §4

## O=C(CC(=O)Nc1ccc2c(/C=C/c3ccccn3)n[nH]c2c1)Nc1cccc(F)c1
[1]
  Cmax: 1120 ng/mL
Homo sapiens
  Ratio IC50: 12
[2]
  inhibition: Active
[3]
  AUC(0-t): 259 ng·h/mL
[4]
  Activity: < 1%
[5]
  GI50: 0.157 µM
[6]
  Drug uptake: Not Active
[7]
  pIC50: < 5.00
[8]
  half-life: 4.9 h
[9]
  Activity: < 1%
[10]
  GI50 at 72 h: 3.97 µM
[11]
  MRT inf: 6.4 h
[12]
  GI50: 3.46 µM
[13]
  GI50: 0.265 µM
[14]
  pEC50: 5.84
[15]
  Activity: < 1%
[16]
  GI50: > 10 µM
[17]
  pEC50: 5.69
GISTT1
  GI50: 0.052 µM
